These results are taken from ChEMBL document CHEMBL4513216, “Probing the Open Global Health Chemical Diversity Library for Multistage-Active Starting Points for Next-Generation Antimalarials” (ACS Infect Dis, 2020).

The data set can be described thus: Toxicity liver stage against HepG2, at 10uM. It is filed as cell-based. On the set-up: test concentration 10 uM, cell line HepG2-A16-CD81EGFP. Conditions: human, HepG2-A16-CD81EGFP cells; read-out: INHIBITION
The method, boiled down: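 Uninfected HepG2-A16-CD81EGFP cells, 3 × 10^3 per well, 1536-well, plated on prespotted compound at 10 μM final, parasite-free screening media added to match infected plates; puromycin 10 μM positive, DMSO 0.5% negative; run in parallel with 48 h PbLuc assay at 37 °C, 5% CO2; viability by CellTiter-Glo luminescence, normalized to controls.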
As for `CCOCC(=O)NCCc1nc(C2CC2)cc(C(F)(F)F)n1`, the cytotoxicity at 10 µM was 1.01%. With `COC(=O)c1sccc1S(=O)(=O)N1CCC(Oc2cccc(C)n2)CC1`, the cytotoxicity at 10 µM is 6.48%. As to `Cc1cccc(CN2C[C@@H](NC(=O)C3CCC3)[C@H]3COC[C@H]32)n1`, the cytotoxicity at 10 µM was 4.83%. In the case of `O=C(c1ccnnc1)N1C[C@@H]2CN(c3ncccn3)C[C@@H]2C1`, the cytotoxicity at 10 µM is 7.19%. In the case of `CCN(CC)C(=O)Cn1c(C)cc2nc(SC)n(CC(C)C)c(=O)c21` it was -12.8%. Turning to `COC[C@@]12CCO[C@@H]1CCN(C(=O)Cc1ccccc1F)C2`, the cytotoxicity at 10 µM is -7.27%.

Regarding `CCCN(C(=O)CS(=O)(=O)c1ccccc1)c1cccc(C)c1`, the cytotoxicity at 10 µM was found to be 2.08%. In the case of `O=C(O)Cn1nc(C2CC2)c2c(-c3ccco3)ccnc21` it was -3.96%. In the case of `Cn1nc(C(=O)N2CCCC2)c(F)c1NC(=O)Cc1ccccc1` it was 1.41%; in that of `CCn1nccc1CNC(=O)C1CCCC1`, -18.5%; in that of `Cn1ccc(C(=O)N2CCCC2c2cc[nH]n2)n1` (stereo unspecified), -1.26%. `CC(C)C(=O)N1CCC(c2nc3ccccn3c2NC(C)(C)C)CC1`: the cytotoxicity at 10 µM worked out at 5.86%.

In the case of `CC(=O)N1CCC(CCc2ccnc(NC(=O)c3ccccn3)c2)CC1`, the cytotoxicity at 10 µM turned out to be 0.15%. For `O=C(NCc1ccccc1)C1CN(c2ccccn2)CCO1` (stereo unspecified), the cytotoxicity at 10 µM is -2.44%.

`O=C(CCn1c(C(F)F)cc2cccnc21)NC1CC1`: the cytotoxicity at 10 µM was -1.71%.

Turning to `Cc1cc(C)nc(C2CCN(C(=O)CCn3nnc4ccccc43)C2)n1` (stereo unspecified), the cytotoxicity at 10 µM is -0.834%. Consider `O=C(c1cccc2cccnc12)N1CC[C@@]2(CCCO2)[C@@H](O)C1`, for which the cytotoxicity at 10 µM is -23.8%. Turning to `Cc1nc(C2CCCN2C(=O)Cc2ccc3c(c2)OCO3)nc(O)c1C` (stereo unspecified), the cytotoxicity at 10 µM is -34.9%.

Turning to `Nc1cncc(C(=O)N2Cc3ccccc3OC3(CCOCC3)C2)c1`, the cytotoxicity at 10 µM was 11.9%. As to `CC(=O)N1CCC(c2nccnc2Nc2ncc(C)s2)CC1`, the cytotoxicity at 10 µM stood at 10.1%. The value for `O=C(Cc1ccsc1)N1CCOC(c2nc(-c3ncccn3)no2)C1` (stereo unspecified) was -7.83%. Take `CNc1ncc(CN2CCC(c3nnsc3S(C)(=O)=O)CC2)cn1`: the cytotoxicity at 10 µM was -0.085%.

With `COc1ccc(CN2CCC(c3cc(O)nc(C)n3)C2)c(F)c1` (stereo unspecified), the cytotoxicity at 10 µM was 0.442%. Take `Cc1oc(-c2ccco2)nc1CN1CCc2cnc(C(C)C)nc2C1`: the cytotoxicity at 10 µM stood at 0.0371%. The value for `CSc1c[nH]nc1NS(=O)(=O)c1cc(F)ccc1Cl` was -7.23%; that for `Cc1cnn(CC(C)Nc2nc3ccccc3o2)c1` (stereo unspecified) was -9.49%. The value for `c1cc(NCc2ccsc2)cc(-c2nnc[nH]2)c1` was -54.5%.

Regarding `CC(C)N(C(=O)Cn1cc(Cl)cn1)c1ccccc1`, the cytotoxicity at 10 µM was -1.18%. Take `N#CCCN(Cc1cccnc1)C(=O)c1ccn(-c2ccccc2)n1`: the cytotoxicity at 10 µM was 13.9%. In the case of `Cc1nc(C)c(S(=O)(=O)NC(=O)c2ccsc2)s1` it was -6.85%; in that of `CCCn1cc(NC2CCSCC2)cn1`, -1.88%; in that of `CCOC(=O)N1CCN(C(=O)C2CC(=O)N(c3ccccc3Br)C2)CC1` (stereo unspecified), -7.22%. In the case of `Cc1nnc(CN(C)C2CCN(CCc3cccs3)C2)n1C` (stereo unspecified) it was -3.67%; in that of `CNS(=O)(=O)CC1CCCN1C(=O)c1ccc2cc[nH]c2c1` (stereo unspecified), -0.651%. Turning to `O=c1c2cccnc2cnn1CC(O)c1ccc(Br)cc1` (stereo unspecified), the cytotoxicity at 10 µM was -2.59%. Take `CCc1noc(CS(=O)(=O)CC=C(C)C)n1`: the cytotoxicity at 10 µM is 5.41%.

Consider `O=S(=O)(NCc1cccnc1OC1CCCC1)N1CCCCC1`, for which the cytotoxicity at 10 µM was -3.82%. Regarding `O=C1CC(N(C(=O)CCc2cc(F)ccc2F)C2CC2)C(=O)N1` (stereo unspecified), the cytotoxicity at 10 µM was determined as 3.62%. `COCc1cc(N(CC(F)F)C2CC2)n2ncnc2n1`: the cytotoxicity at 10 µM is -3.94%.

On to `Cc1ccc(-c2nnc(C(C)N3CCc4cncnc4C3)o2)cc1` (stereo unspecified), for which the cytotoxicity at 10 µM was determined as 0.776%.

As for `Cc1nc(CN(C)c2cc(N3CCCC3CO)ncn2)cs1` (stereo unspecified), the cytotoxicity at 10 µM stood at 4.53%. In the case of `Cn1cc(CNc2cnn(CC3CCCO3)c2)c(-c2ccncc2)n1` (stereo unspecified), the cytotoxicity at 10 µM stood at 4.4%. Regarding `COc1ccc(CNC2CCN(c3ccccc3)C2)c(OC)c1OC` (stereo unspecified), the cytotoxicity at 10 µM amounted to 7.49%. On to `CC(C)C(C(=O)N1CCCN(Cc2cnn(C)c2)CC1)n1cncn1` (stereo unspecified), for which the cytotoxicity at 10 µM is -4.52%. In the case of `CO[C@H]1CO[C@@]2(CCCN(C(=O)C3CC=CC3)C2)C1` it was -98.6%; in that of `Cc1cc(C(=O)N2CCC[C@]3(C[C@@H](OCC4CC4)CO3)C2)no1`, -78.9%. As for `Cc1csc2ncc(-c3ccnc(N4CCCC[C@@H]4CO)n3)c(=O)n12`, the cytotoxicity at 10 µM is 9.12%.

As to `O=C(c1cnc(-c2cccnc2)nc1)N1CCC(c2ccncc2)CC1`, the cytotoxicity at 10 µM was -13.7%. The value for `CCCc1nnc2sc(C3CCN(CC)CC3)nn12` was 4.6%; that for `Cc1ccccc1CN1CCN(C(=O)CCn2ccccc2=O)CC1` was 3.57%.

Take `Cn1c(CN2CCCC(Cn3cc(CCO)nn3)C2)cc2ccccc21` (stereo unspecified): the cytotoxicity at 10 µM was -0.849%. Regarding `Cn1cc(Cl)c(CN2CCCC(Cn3cc(CO)nn3)C2)n1` (stereo unspecified), the cytotoxicity at 10 µM is 1.18%. Turning to `CCc1ncc(C(=O)N(C)C(C)c2ccc3c(c2)OCCO3)cn1` (stereo unspecified), the cytotoxicity at 10 µM is -2.96%. Take `CCn1c(C2CCN(C(=O)c3cc(CC(C)C)on3)CC2)nn(C)c1=O`: the cytotoxicity at 10 µM is -3.89%.

Take `CC(C)Oc1ccc2c(NC(=O)[C@H](C)O)nn(CC(F)(F)F)c2c1`: the cytotoxicity at 10 µM is -4.87%. As to `OC1CCCN(CCNc2ncc(Cl)cc2F)C1` (stereo unspecified), the cytotoxicity at 10 µM was 8.81%. Consider `CCc1nc(C)sc1CN1CC[C@@](O)(CCOC)[C@H](C)C1`, for which the cytotoxicity at 10 µM was -1.18%. The value for `Cc1ccc(F)c(C(=O)N2C[C@@H](C(=O)O)[C@H](c3ccncc3)C2)c1Cl` was -2.37%; that for `CCCN1CCN(C(=O)c2ccnc(N)c2)[C@H]2CS(=O)(=O)C[C@H]21` was 2.77%.

As for `Cc1c(C(=O)N(C)c2ccccc2)cccc1N(C)S(C)(=O)=O`, the cytotoxicity at 10 µM stood at 6.36%.

As for `COc1ccc(CNC(=O)CCN2CCOC(C(F)(F)F)C2)cc1` (stereo unspecified), the cytotoxicity at 10 µM was 4.3%. As to `CCC(Oc1ccc(N(C)S(C)(=O)=O)cc1)C(=O)N(C)C` (stereo unspecified), the cytotoxicity at 10 µM is -4.97%. For `Cc1ncccc1OC1(C(=O)NCCCN2CCOCC2)CCNCC1`, the cytotoxicity at 10 µM was -10.8%.

With `CC(C)C(=O)N1CCN(C(=O)c2cc(C(C)C)on2)[C@H]2CS(=O)(=O)C[C@H]21`, the cytotoxicity at 10 µM was -19%. Regarding `CCc1cc(O)nc(C2CCCN2C(=O)c2cccnc2)n1` (stereo unspecified), the cytotoxicity at 10 µM is -1.54%. The value for `Cc1ncc2c(n1)CN(Cc1nnc(-c3ccccc3)o1)CC2` was -9.77%; that for `Cc1nc(C)n(CC2CN(Cc3cscn3)CCO2)n1` (stereo unspecified) was -4.22%; that for `COCCNC(=O)Nc1ccc(-n2cncn2)c(C(F)(F)F)c1` was -5.92%. In the case of `Fc1ccc(-c2cnc(CN3CCn4c(nnc4C4CC4)C3)o2)cc1` it was -13.4%. On to `CN(C)C(=O)CS(=O)(=O)Cc1cc(Cl)c2c(c1)OCCCO2`, for which the cytotoxicity at 10 µM is -5.08%. The value for `COc1ccc(OCCCNC(=O)NCc2csc(C)n2)cc1` was -7.54%; that for `CCc1cccc(N2CCC(NC(=O)c3ccc(=O)[nH]n3)CC2)c1` was 5.8%. In the case of `CNC(=O)NC(=O)Cn1cc(-c2ccccc2)cn1`, the cytotoxicity at 10 µM was found to be 3.37%.

As to `CCc1nccn1C1CCCN(C(=O)Cc2cn3ccccc3n2)C1` (stereo unspecified), the cytotoxicity at 10 µM was -2.72%. On to `Cc1cnn(CC2CCCN2C(=O)c2nccc3ccccc23)c1` (stereo unspecified), for which the cytotoxicity at 10 µM was -2.14%. In the case of `CNS(=O)(=O)c1ccc(CNC(=O)NCC2CCOC2)cc1` (stereo unspecified) it was -2.65%. As for `COCC1CN(Cc2ccsc2)Cc2nn(C)cc21` (stereo unspecified), the cytotoxicity at 10 µM is 5.15%. Regarding `CN1CCO[C@@H]2CN(S(=O)(=O)c3ccccc3F)CC[C@@H]2C1`, the cytotoxicity at 10 µM was 1.35%. With `CNC(=O)[C@H]1C[C@@H]2CN(Cc3c(C)noc3C)C[C@@H]2N1C(C)=O`, the cytotoxicity at 10 µM is -108%.

`COc1cccc(CN2CCCC(c3nn(C)c4nccnc34)C2)c1` (stereo unspecified): the cytotoxicity at 10 µM was -11.2%. Regarding `CNC(=O)[C@H]1C[C@@H]2CCN(c3nnc(C)s3)C[C@@H]2O1`, the cytotoxicity at 10 µM was -75.7%.

For `O=C(Nc1cccc(CNCc2ccsc2)c1)C1CC1`, the cytotoxicity at 10 µM was -10.7%. In the case of `OCCN1CC2(CCN(c3ccccc3)C2)C1` it was 0.234%; in that of `O=C1N(CC2CC2)CCC12CCN(CC1CC1)CC2`, 7.07%; in that of `CC(C)c1nn(C)c(N(C)C)c1CNCc1cccc(CN(C)C)c1`, -4.22%. Turning to `COc1cc(CNCC(O)c2ccc(C)cc2)cc2c1OCCO2` (stereo unspecified), the cytotoxicity at 10 µM is -6.61%. As for `c1cncc(COC[C@@H]2CCC[C@]23CNCCO3)c1`, the cytotoxicity at 10 µM is -96.1%. Take `CN(C)CC(=O)N1CCOC2(CCCN(c3ncccc3F)C2)C1` (stereo unspecified): the cytotoxicity at 10 µM is -9.84%. On to `OCCOCc1ncn2c1CN(Cc1cccs1)CCC2`, for which the cytotoxicity at 10 µM was -82.9%. In the case of `O=C(O)CC1CN(Cc2ccccc2)CCO1` (stereo unspecified), the cytotoxicity at 10 µM worked out at 6.54%. With `CC(C)Nc1nc2c(c(N(C)C)n1)CCN(Cc1nccn1C)CC2`, the cytotoxicity at 10 µM stood at 1.35%.

`Cc1cc(CN2C[C@@H]3COC[C@H](C(=O)N4CCCCO4)[C@@H]3C2)no1`: the cytotoxicity at 10 µM is -77.9%.

Take `CC1c2ncc(COCC3CC3)n2CCN1C` (stereo unspecified): the cytotoxicity at 10 µM was 7.83%. As for `COc1ccccc1CCNC(=O)C1CCC(Cn2cnnn2)CC1` (stereo unspecified), the cytotoxicity at 10 µM amounted to 1.61%. `Cc1cc(C)cc(N2CCN(C(=O)CCN3C[C@H]4CC[C@@H]3C4)CC2=O)c1`: the cytotoxicity at 10 µM was -4.76%. For the compound `C=c1ncsc1=C1NN=C(C2CCCN2C(=O)CCn2ccc(C)n2)O1` (stereo unspecified), the cytotoxicity at 10 µM came to 1.66%.
